# Bioassay records from PubChem.
# AHR act = human AHR activation | AID 2796 | activation, % at 5 µM | AHR-responsive luciferase reporter cells, luminescence | actives 2.5% (n = 320,000); in the data active = activation above about 47%;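 also: 0% = vehicle wells and 100% = reference agonist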
# Target sequence (P35869 whole entry, looked up): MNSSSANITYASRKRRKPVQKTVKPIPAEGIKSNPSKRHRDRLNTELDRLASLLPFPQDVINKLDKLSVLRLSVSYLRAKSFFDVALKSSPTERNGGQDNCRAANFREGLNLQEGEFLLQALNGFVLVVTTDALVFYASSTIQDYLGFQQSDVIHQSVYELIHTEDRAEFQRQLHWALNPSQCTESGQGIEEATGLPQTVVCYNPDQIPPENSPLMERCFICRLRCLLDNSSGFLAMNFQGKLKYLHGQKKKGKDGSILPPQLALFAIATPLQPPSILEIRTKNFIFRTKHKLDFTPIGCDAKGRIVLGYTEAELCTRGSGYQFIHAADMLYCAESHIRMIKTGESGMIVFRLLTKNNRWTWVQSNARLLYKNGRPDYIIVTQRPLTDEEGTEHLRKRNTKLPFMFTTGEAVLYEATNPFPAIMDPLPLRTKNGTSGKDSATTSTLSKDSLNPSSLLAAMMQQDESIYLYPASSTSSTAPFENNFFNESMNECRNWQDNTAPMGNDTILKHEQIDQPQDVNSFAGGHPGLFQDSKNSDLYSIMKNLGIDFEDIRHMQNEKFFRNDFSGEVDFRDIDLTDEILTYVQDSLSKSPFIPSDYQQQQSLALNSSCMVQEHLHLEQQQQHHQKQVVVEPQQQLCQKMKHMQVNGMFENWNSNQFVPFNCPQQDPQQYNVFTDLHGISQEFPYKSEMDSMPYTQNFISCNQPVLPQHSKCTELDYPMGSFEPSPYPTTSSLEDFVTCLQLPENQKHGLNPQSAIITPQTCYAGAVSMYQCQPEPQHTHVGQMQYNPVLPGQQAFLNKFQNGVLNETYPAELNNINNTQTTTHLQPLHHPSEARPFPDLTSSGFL
# proCasp7 act = activates human procaspase-7, counter-screen for procaspase-3 activators; P55210; actives 0.093% (n = 330,000); activation, % at 8.5 µM; recombinant procaspase-7, Ac-DEVD-pNA absorbance 405 nm; D23A/D198A/D206A triple mutant, cannot self-cleave; scale: DMSO 0, 5 µM enzyme 100;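 active = percent activation above the screen-wide mean plus 3 SD, cut at about 25% in these data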
#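 Material: Procaspase-7 triple mutant (PC-7 D3A) | Quantity: 2 µM procaspase-7 mutant as dispensed | Reagent: DEVD-pNA substrate | Times: 1 h preincubation, 2 h reaction | Technique: 405 nm absorbance of p-nitroaniline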
# procasp3 activ = activators of human procaspase-3; activation, % at 8.5 µM; recombinant procaspase-3 D3A, Ac-DEVD-pNA absorbance 405 nm; P42574; actives 0.11% (n = 330,000);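 active = activation above the mean of all tested compounds plus 3 SD, cut at about 21% in these data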;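 also: 0% = DMSO alone and 100% = DMSO wells spiked with extra 5 µM PC-3 D3A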
#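 Assay system – Procaspase-3 D3A mutant · Benchmarks – DMSO low control, extra-enzyme high control · Technique – 405 nm absorbance of p-nitroaniline, reads at 0 and 120 min · Doses – 8.5 µM nominal · Measure – % activation between DMSO and enzyme-spiked controls · Also added – Ac-DEVD-pNA chromogenic peptide substrate · Schedule – 1 h compound preincubation, 2 h substrate hydrolysis at 25 °C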
# PolyA inh = inhibitors of polyadenylation in S. cerevisiae | S. cerevisiae SKY197-pL101 polyadenylation reporter, beta-gal luminescence; efflux-impaired pdr1/pdr3 knockout yeast; score 100 = 6 SD above DMSO | activity score, % at 12 µM | actives 0.02% (n = 300,000) | AID 1875;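 active = lowest replicate activity score at least 50, where 100 means six control SD above control mean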;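 also: yeast exposed to compound for 9 h at 30 °C; higher score means more reporter readthrough which indicates perturbed polyadenylation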
# AHR act cf = human AHR activation, confirmation; shares compounds with AHR act; human cells, AHR-responsive luciferase reporter, luminescence; activation, % at 9 µM; actives 87% (n = 2,300); AID 2845; in the data active = activation above about 49%;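 also: HepG2 hepatoma cells carrying a DRE-driven firefly luciferase reporter; 0% = vehicle wells and 100% = reference agonist wells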
# PXR act counter = PXR activation, counter-screen for AHR activators. cell-based PXR reporter, luciferase luminescence. AID 434939. activation, % at 11.6 µM. shares compounds with AHR act. actives 88% (n = 2,300); in the data active = activation above about 11%;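 also: human hepatoma DPX-2 cells expressing full-length human PXR; 0% = DMSO and 100% = reference agonist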
# * hit, by the source's call; . = not tested or not shown. Hits are enriched below; roughly 2.6% of the tested compounds scored in any of these assays.
SMILES,AHR act,proCasp7 act,procasp3 activ,PolyA inh,AHR act cf,PXR act counter
O=C(NC(CC(=O)N1CCN(c2ccccc2O)CC1)c1ccccc1)c1ccccc1Cl (stereo not given),1,-3,0,.,.,.
O=C(Nc1ccon1)Nc1cc(Cl)ccc1Cl,122*,-4,-1,6,101*,11*
NC(=O)c1oc2ccccc2c1NC(=O)c1ccc(F)cc1,106*,9,1,0,77*,.
Cc1ccc(Nc2c(-c3ccccn3)nc3cccc(C)n23)cc1,4,7,0,-4,.,.
COc1ccc(-c2c(C)nc3c(-c4ccccn4)cnn3c2N)cc1,.,.,.,-20,.,.
COC(=O)c1c(NC(=O)c2cccnc2)sc(C(=O)N(C)C)c1C,16,-2,6,3,.,.
Cc1ccc2c(c1)N(CCC(=O)NCCCN1CCCC1)C(=O)C(C)O2 (stereo not given),-2,-4,-6,15,.,.
CC1(C)CC(=O)C=C(Nc2ccc(Cl)cc2)C1,2,-2,-2,-7,.,.
Cc1ccccc1C(=O)O/N=C(\N)c1ccccc1,79*,-3,9,8,95*,8
Cc1ccccc1OCC(=O)OCC(=O)c1c[nH]c2ccccc12,24,-1,0,.,.,.
CCOc1cc(C2Nc3ccccc3C(=O)N2c2ccccc2)c(Br)cc1OCC(=O)O (stereo not given),0,2,0,-1,.,.
O=C1c2cc(F)ccc2-n2c1nc1ccccc1c2=O,100*,0,1,-53,-16,-17
COc1ccc(Cl)cc1C(=O)NNC(=O)c1[nH]c(C)c(C(C)=O)c1C,81*,-3,6,.,96*,50*
C=CCn1c(O)c(N=NC(=S)Nc2cccc(C)c2)c2ccccc21,123*,1,10,-41,78*,59*
COc1ccc(-c2cc(C(F)(F)F)nc(N3CCOCC3)n2)cc1OC,31,14,2,20,.,.
C=CCCC(=O)Nc1nc(C)c(-c2csc(Nc3ccccc3OC)n2)s1,101*,-7,-7,0,65*,31*
COc1ccc(CCN(C)C(=O)c2c(C)noc2C)cc1OC,-1,-8,5,.,.,.
CCCC(C)C(=O)Nc1nc(C)c(-c2csc(Nc3cc(Cl)ccc3C)n2)s1 (stereo not given),41,-8,0,-4,.,.
Cc1c(C(=O)Nc2nc3ccccc3[nH]2)oc2ccc(Br)cc12,29,4,1,-10,.,.
Cc1nc(C)c(C(=O)N/N=C/c2cn(C)c3ccccc23)s1,97*,6,6,7,63*,23*
O=C(Nc1cc(F)cc(F)c1)c1ccc(NCCCN2CCCCCC2)c([N+](=O)[O-])c1,83*,5,2,-2,118*,29*
Cc1ccc2[nH]c(O)c(N=NC(=O)C(C)n3cnc4ccccc4c3=O)c2c1 (stereo not given),88*,5,7,5,69*,46*
O=C(COc1cccc2ccccc12)NCc1cccnc1,18,4,5,4,.,.
O=C(NCCCSc1ccccc1)c1cc(Cl)ccc1O,.,.,.,-7,.,.
O=C(Cn1cnc2ccccc2c1=O)Nc1ccc2c(c1)OCO2,93*,3,-10,4,70*,17*
SMILES,AHR act,proCasp7 act,procasp3 activ,PolyA inh,AHR act cf,PXR act counter
CCC(C)Sc1nc2c([nH]c3ccccc32)c(=O)n1C (stereo not given),87*,4,-5,0,88*,52*
CC(=O)Nc1ccc(NC(=O)CSc2ncc(C(=O)Nc3ccc(F)cc3)c(=O)n2C)cc1,98*,10,-7,-4,127*,21*
COc1cc(OC)cc(C(=O)Nc2cccc3nc(C)ccc23)c1,.,.,.,-1,.,.
CC1=C(C(=O)Nc2ccc(Br)cc2)C(c2ccco2)NC(=O)N1 (stereo not given),107*,-5,-2,18,35,7
Nc1nc(-c2ccccc2)cc(-c2ccccc2O)n1,82*,5,19,-35,174*,22*
CNc1sc(C(=O)c2ccc(F)cc2)c(N)c1-c1nc2ccccc2s1,32,-8,3,-48,.,.
CCOc1ccc2c(c1)sc(=NC(=O)C1CC1)n2C,92*,-5,-6,-16,71*,37*
CC(Sc1nc2ccccc2s1)C(=O)N(C)Cc1ccccc1 (stereo not given),12,1,5,-17,.,.
CCOc1ccc(OCC)c(NC(=O)c2[nH]c(C)c(C(C)=O)c2C)c1,80*,-3,-1,-23,95*,19*
O=S(=O)(Nc1cc(Sc2cccc3cccnc23)c(O)c2ccccc12)c1ccc(F)cc1,85*,-12,-12,-14,25,132*
O=C(Nc1ccc(C(F)(F)F)cc1)c1ccc2ncsc2c1,42,0,-8,-7,.,.
CCN(CC(=O)N1CCOCC1)S(=O)(=O)c1ccc(F)cc1,7,0,10,7,.,.
COc1cc(-c2csc(NC3CCCCC3)n2)cc(OC)c1OC,81*,-13,-9,-18,50*,37*
CCOc1ccc(C(=O)Nc2ccc(C(=O)N3CCOCC3)cc2)c(OCC)c1,-6,1,6,12,.,.
COc1cc(/C=N/N=C/c2c[nH]c(=O)c(C#N)c2Nc2ccccc2)ccc1O,2,-4,6,-1,.,.
Cc1cc(C)n(Cc2ccc(C(=O)Nc3ccc(Br)cc3C)o2)n1,32,5,-1,6,.,.
CCCCCCCC(=O)C(C)C(=O)N(C)[C@H](Cc1ccc(OC)cc1)C(=O)N(C)[C@H](C(N)=O)C(C)C (stereo not given in full),1,12,8,.,.,.
O=C(O)c1cccc([N+](=O)[O-])c1C(=O)Nc1cccc2ccccc12,84*,-11,-10,-3,32,1
COc1ccc(OCCCC(=O)Nc2ccc(S(=O)(=O)N3CCOCC3)cc2)cc1,0,9,2,.,.,.
O=Cc1c(NC2CCCCC2)c2ccccc2[nH]c1=O,0,0,-1,-11,.,.
O=C(NC1CCc2ccccc21)c1cc(COc2ccc(F)cc2Cl)on1 (stereo not given),2,4,-1,10,.,.
COc1ccc(/C=C(\C#N)c2cc(OC)c(OC)cc2[N+](=O)[O-])cc1,13,6,8,8,.,.
Cc1nc(NCCc2ccc(F)cc2)c(C#N)c(C)c1[N+](=O)[O-],108*,-6,0,-13,113*,24*
Cc1nc(-c2ccccc2)nc2n[nH]c(N)c12,112*,4,0,10,138*,9
